# Compound activity as filed in PubChem.
# ZTA DNA inh – ZTA (EBV) inhibition in EBNA-1 counter-screen; ZTA-DNA binding, fluorescence polarization; P03206; inhibition, % at 11 µM; 0.15% of 320,000 active; in the data active = inhibition above about 33%
# Target sequence (P03206 whole entry, looked up): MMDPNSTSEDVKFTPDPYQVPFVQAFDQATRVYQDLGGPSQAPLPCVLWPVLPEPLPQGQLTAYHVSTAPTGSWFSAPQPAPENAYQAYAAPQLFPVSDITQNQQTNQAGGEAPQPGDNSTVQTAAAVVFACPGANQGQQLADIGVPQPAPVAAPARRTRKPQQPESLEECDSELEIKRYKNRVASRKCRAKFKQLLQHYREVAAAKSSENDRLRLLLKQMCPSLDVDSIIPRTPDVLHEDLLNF
# ASAP1 GAP inh – inhibitors of human ASAP1 ArfGAP activity; Q9ULH1; ASAP1-stimulated ARF1 GTP hydrolysis, GDP FP detection; inhibition, % at 16.5 µM; 0.19% of 360,000 active; AID 624377; in the data active = inhibition above about 25%
# Target sequence (Q9ULH1 325-724 limits assumed): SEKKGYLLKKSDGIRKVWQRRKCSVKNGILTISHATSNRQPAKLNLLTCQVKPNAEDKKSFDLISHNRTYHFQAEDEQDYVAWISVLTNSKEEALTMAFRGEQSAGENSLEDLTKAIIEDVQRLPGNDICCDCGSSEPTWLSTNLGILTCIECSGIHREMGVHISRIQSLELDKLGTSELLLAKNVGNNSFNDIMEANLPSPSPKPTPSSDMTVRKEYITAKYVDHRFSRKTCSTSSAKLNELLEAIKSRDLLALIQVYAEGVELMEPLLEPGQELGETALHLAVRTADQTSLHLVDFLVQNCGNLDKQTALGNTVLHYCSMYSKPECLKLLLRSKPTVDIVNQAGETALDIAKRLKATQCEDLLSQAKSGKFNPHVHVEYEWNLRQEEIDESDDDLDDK
# EBNA-1 inh – blocks EBNA-1 binding to DNA; inhibition, % at 14.8 µM; EBNA-1 DNA binding, fluorescence polarization; 0.34% of 300,000 active; AID 1950; in the data active = inhibition above about 28%
# ARFGAP1 inh – rat ARFGAP1 inhibition; Q62848; Arfgap1-stimulated ARF1 GTP hydrolysis, GDP FP detection; inhibition, % at 16.5 µM; 0.26% of 360,000 active; AID 651572;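 active = inhibition above a per-plate limit, mean inhibition of low control wells plus 3 SD, cut at about 25% in these data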
#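 Assay system: Rat Arfgap1 GAP domain (His6, aa 1-136), purified enzyme | Buffer or medium: HEPES 25 mM pH 7.5, NaCl 150 mM, MgCl2, DTT | Schedule: GTP hydrolysis reaction 2 h at 25 °C | Signal: FP of antibody-bound GDP Alexa 633 tracer, ex 620/em 688 nm | Measure: Percent inhibition of Arfgap1-stimulated GTP hydrolysis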
# EBNA-1 inh conf – EBNA-1 (EBV) inhibition, confirmation | shares compounds with EBNA-1 inh | inhibition, % at 14.8 µM | AID 2292 | Recombinant EBNA-1 DBD, Cy5-DNA fluorescence polarization | 35% of 830 active;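 active = mean inhibition across replicates above a set limit taken from the earlier primary screen, cut at about 28% in these data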
# ZTA DNA inh trip – counter-screen for EBNA-1 inhibitors: Epstein-Barr virus ZTA inhibitors, triplicate. shares compounds with EBNA-1 inh. Zta-ZRE DNA binding, Cy5 fluorescence polarization. inhibition, % at 11.1 µM. 830 tested, under 10 active;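 active = mean inhibition over triplicates above a set limit taken from the primary EBNA-1 screen, cut at about 37% in these data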;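 also: purified full length Zta protein with Cy5 labeled ZRE DNA probe; inhibitors lower polarization by freeing the labeled DNA probe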
# Numbers stand for hits; n = inactive; x = no result shown. Only some compounds are listed: those with a hit (about 0.75% of all), similar ones and a draw of the others.
SMILES,ZTA DNA inh,ASAP1 GAP inh,EBNA-1 inh,ARFGAP1 inh,EBNA-1 inh conf,ZTA DNA inh trip
CC(C)C(=O)Nc1cccc(C(=O)OCC(=O)c2ccc(Cl)cc2Cl)c1,n,n,41,n,79,n
Cc1cccc(-c2noc(CCC(=O)Nc3ccc(C(N)=O)cc3)n2)c1,n,n,76.0,n,39.0,n
O=C(Cn1cnc2c(nnn2Cc2ccc(Cl)cc2)c1=O)OCc1ccccc1,n,n,30,n,n,n
COc1cccc(NC(=O)CN(C)C(=O)/C=C/c2ccc(S(=O)(=O)N3CCCCCC3)cc2)c1,x,n,x,n,x,x
Cc1cccc(C(=O)Nc2ccc(C(=O)/C=C/c3cccnc3)cc2)c1,n,n,n,n,x,x
CCOc1ccc(-n2c(SCC(=O)Nc3nccs3)nc3c(c2=O)SCC3)cc1,n,n,n,n,x,x
NC(=O)c1cccc(-c2coc3c(C(=O)NCc4cccnc4)cccc23)c1,x,n,x,n,x,x
c1ccc(-c2csc(-c3ccc(-c4csnn4)cc3)n2)cc1,n,n,57,n,46,n
CCC/C(=C1/c2ccccc2C(=O)N1c1ccccc1)c1c(C)noc1C,x,n,x,n,x,x
CC(=O)Nc1ccc(NC(=O)CSc2ccc(-c3ccc4c(c3)OCO4)nn2)cc1,n,n,49.0,n,n,n
COC(=O)c1cccc(S(=O)(=O)N2CCC(NC(=O)Nc3cccc(F)c3)CC2)c1,n,n,36.0,n,60.6,n
CCOc1ccc(CCN2C(=S)N([C@@H](Cc3ccccc3)CN3CCCC3CN3C(=S)NC[C@@H]3Cc3ccccc3)C[C@@H]2Cc2ccc(O)cc2)cc1 (some centres not stated),x,n,x,n,x,x
COc1ccc2oc(C(=O)OCC(=O)Nc3ccc(NC(C)=O)cc3)c(C)c2c1,n,n,120,n,167,n
CCCCCn1cc(CCC(=O)Nc2ccc(N(C)c3ccccn3)cc2)c2ccccc21,x,n,x,n,x,x
CCOCCCn1c(SCC(=O)NCc2ccco2)nc2c(sc3ccccc32)c1=O,n,n,30,n,n,n
Nc1[nH]c(C(=O)c2ccc(Br)cc2)c(-c2ccc(Cl)cc2[N+](=O)[O-])c1C(=O)NCCc1c[nH]c2ccccc12,x,n,x,n,x,x
NC(=O)c1ncn([C@@H]2O[C@H](C(=O)Nc3ccc(C(=O)N4CCCCC4)cc3)[C@@H](O)[C@H]2O)n1,x,n,x,n,x,x
Cc1ccc2nc(-c3ccc(NC(=O)CN4C(=O)NC(C)(c5ccc(OC(F)F)cc5)C4=O)cc3)sc2c1 (configuration not stated),n,n,39.7,n,n,n
CS(=O)(=O)c1ccc(Cl)c(NC(=O)Cc2c(F)cccc2Cl)c1,n,n,44,n,30,n
O=C(N/N=C/c1ccc(COc2ccc(Br)cc2)o1)c1ccco1,n,n,59,n,n,n
O=S(=O)(NCc1ccccc1)c1ccc(S(=O)(=O)N(Cc2cccs2)CC2CCCO2)cc1 (configuration not stated),n,n,35,n,n,n
COc1ccc2nc(-c3ccc(CN4CCC(c5nc6ccccc6[nH]5)CC4)cc3)c(-c3ccccc3)nc2c1,x,n,x,n,x,x
CN(C(=O)COC(=O)c1cc2c(s1)CCCCC2)c1ccccc1,n,n,82,n,n,n
O=C(COc1ccc2ccccc2c1)NNC(=O)Cc1ccccc1,n,n,28.1,n,34.7,n
O=C(/C(=N/N=C/c1ccc(O)c(O)c1O)c1ccccc1)c1ccccc1,n,n,39,n,n,n
SMILES,ZTA DNA inh,ASAP1 GAP inh,EBNA-1 inh,ARFGAP1 inh,EBNA-1 inh conf,ZTA DNA inh trip
Cc1ccccc1N(C(=O)c1snc(C(N)=O)c1N)C(C(=O)NCC1CCCO1)c1ccc(N(C)C)cc1 (configuration not stated),n,n,28,n,123,n
C#CCOCCOCCOCCNc1nc(N2CCN(C(=O)CCCCCCCCCCNC(=O)[C@H]([C@@H](C)CC)n3cc(CCCCN=C(N)N)nn3)CC2)nc(N2CCN(C(=O)CCCCCCCCCCNC(=O)[C@H](CO)n3cc(CCCCCN)nn3)CC2)n1,n,x,n,x,x,x
CCOc1ccc(N=C2NC(=O)C(CC(=O)Nc3ccc(OC)cc3)S2)cc1 (configuration not stated),n,n,33,n,29,n
COCc1cc(N2CCN(C(=O)OC(C)(C)C)C[C@H]2C)ccc1N1CCS(=O)(=O)CC1,x,n,x,n,x,x
Cc1ccc(C)c(NC(=S)N=Nc2c(O)n(C)c3ccc(S(=O)(=O)N4CCOCC4)cc23)c1,n,n,n,n,x,x
Cc1ccc(S(=O)(=O)N2CCOCC2)cc1NC(=O)CSc1nc2ccccc2c(=O)n1Cc1ccccc1,n,n,33,n,n,n
CC(C)Cn1c(N)c(C(=O)COC(=O)c2ccc3c(c2)OCCO3)c(=O)n(C)c1=O,n,n,29,n,32,n
C[C@H](O)[C@@H]1CN2CCc3c([nH]c4c(-c5ccccc5)cccc34)[C@@H]2C[C@@H]1N(C)C(=S)NCCc1ccccc1,x,n,x,n,x,x
CCC(=O)c1ccc(N2CCN(C(=O)COc3ccc(F)cc3)CC2)c(F)c1,n,n,28,n,n,n
COC(=O)c1cn(NC(=O)/C=C/c2cc(OC)ccc2OC)c(=O)c2ccccc12,n,n,42.3,n,n,n
COc1cc(NC(=O)c2cccnc2)ccc1-c1cc2ccccc2oc1=O,n,n,n,n,x,x
CCn1c(SCC(=O)Nc2ccc(C(C)=O)cc2)nc2c([nH]c3ccccc32)c1=O,n,n,39,n,n,n
COc1ccc(N2C(=O)c3[nH]nc(-c4ccccc4)c3C2c2ccc(Br)cc2)cc1 (configuration not stated),x,n,x,n,x,x
O=C1c2cccnc2-c2ncccc21,n,n,n,n,x,x
COc1ccc2c(c1)C(NC(=O)C(F)(F)F)CC21CCCCC1 (configuration not stated),x,n,x,n,x,x
CC(C)(C)c1ccc(S(=O)(=O)NCC(=O)Nc2ccc(-c3nc4ccccc4s3)cc2)cc1,n,n,n,n,x,x
CCCCCC(=O)NC1CCCCN(C)C1=O (configuration not stated),x,n,x,n,x,x
CCc1ccccc1NC(=S)N=Nc1c(O)n(C)c2ccc(S(=O)(=O)N3CCOCC3)cc12,n,n,49,n,n,n
COc1ccc2c(c1)c(CC(=O)Nc1cccc(S(N)(=O)=O)c1)c(C)n2C(=O)c1ccc(Cl)cc1,n,n,36.8,n,n,n
CC1(C)OC(=O)C2=C(CC(CCc3ccccc3)OC2CCc2ccccc2)O1 (configuration not stated),x,n,x,n,x,x
CCOc1ccc(NC(=O)CN(C)C(=O)/C=C/c2ccc(S(=O)(=O)N3CCCCCC3)cc2)cc1OCC,n,n,33,n,n,n
COc1ccc(CN2C[C@@]3(O)CC[C@@H](O)[C@@H](OC)[C@@H]3[C@@](C)(O)[C@@H]2CC=C(C)C)cc1,x,n,x,n,x,x
Cc1cccc(NC(=O)c2ccc(N3C(=O)C4C5C=CC(C6CC56)C4C3=O)cc2)c1 (configuration not stated),n,n,56.6,n,41.2,n
O=C(Cn1nc(-c2ccc3c(c2)OCCO3)ccc1=O)Nc1cccc(NC(=O)c2ccccn2)c1,n,x,40.8,x,43.4,n
O=c1cc(-c2ccccc2)[nH]n1-c1ccccc1,x,n,x,n,x,x
COC(=O)c1cc2c(c3c4cc(OC)ccc4n(C(=O)c4ccccc4)c13)C(=O)N(C1CCCCC1)C2,x,n,x,n,x,x
Nc1[nH]c(C(=O)c2ccc(Br)cc2)c(-c2c(F)cccc2F)c1C(=O)NCCc1c[nH]c2ccccc12,x,n,x,n,x,x
CC1CCN(C(=O)c2ncn3c2C(=O)NC[C@H]3C)CC1,x,n,x,n,x,x
